Each structure is given as a SMILES string. Some results are limits rather than exact numbers.

Assay [1] concerns the target T1, Thymidine kinase 2, mitochondrial (Homo sapiens, UniProt O00142).
T1 sequence (O00142 whole entry): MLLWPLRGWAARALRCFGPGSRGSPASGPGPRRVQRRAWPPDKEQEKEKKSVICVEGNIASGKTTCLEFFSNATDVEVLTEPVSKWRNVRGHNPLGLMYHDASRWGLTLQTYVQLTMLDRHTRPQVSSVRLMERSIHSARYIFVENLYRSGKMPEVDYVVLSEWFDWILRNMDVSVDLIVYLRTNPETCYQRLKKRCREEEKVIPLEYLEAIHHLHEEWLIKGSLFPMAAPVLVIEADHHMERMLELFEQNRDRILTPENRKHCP
Nature of the assay: Inhibition of human TK2 assessed as [methyl-3H]dThd phosphorylation. In a few lines: (§1)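 Purified recombinant GST-fusion kinases (from pGEX-5X-1 cDNAs) assayed in 50 mM Tris–HCl pH 8.0, 2.5 mM MgCl₂, 10 mM DTT, 0.5 mM CHAPS, 3 mg/mL BSA, 2.5 mM ATP, 0.25 µCi [methyl-³H]dThd (2 µM), ± varying inhibitor levels, 37 °C for 30 min. Reactions spotted on DE-81 filter disks, washed, and counted by scintillation. IC50 is the concentration halving dThd phosphorylation.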

The target in assay [2] is T2, Thymidine kinase, cytosolic (Homo sapiens, UniProt P04183).
T2 sequence (P04183 whole entry): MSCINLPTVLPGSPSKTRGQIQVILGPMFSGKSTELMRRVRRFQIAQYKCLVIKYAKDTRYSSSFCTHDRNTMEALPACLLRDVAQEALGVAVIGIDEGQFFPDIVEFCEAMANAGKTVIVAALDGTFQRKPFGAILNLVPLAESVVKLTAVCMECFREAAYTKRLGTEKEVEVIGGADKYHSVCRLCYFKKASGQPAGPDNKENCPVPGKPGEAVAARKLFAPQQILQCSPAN
Kind of assay: Inhibition of human TK1 assessed as [methyl-3H]dThd phosphorylation. The gist of the method:
as §1

In the next assay the target is T3, Deoxynucleoside kinase (Drosophila melanogaster, UniProt Q9XZT6).
T3 sequence (Q9XZT6 whole entry): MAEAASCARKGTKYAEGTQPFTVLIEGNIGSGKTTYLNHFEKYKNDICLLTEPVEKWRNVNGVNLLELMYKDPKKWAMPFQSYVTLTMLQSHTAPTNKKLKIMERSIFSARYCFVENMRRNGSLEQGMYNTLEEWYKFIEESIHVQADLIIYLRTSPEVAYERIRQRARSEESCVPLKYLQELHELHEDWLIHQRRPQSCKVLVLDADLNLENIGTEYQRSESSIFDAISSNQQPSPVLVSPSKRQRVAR
Kind of assay: Inhibition of Drosophila melanogaster dNK assessed as [methyl-3H]dThd phosphorylation. In a few lines:
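Purified recombinant enzyme expressed as a GST fusion. Mix: 50 mM Tris–HCl pH 8.0, 2.5 mM MgCl2, 10 mM DTT, 0.5 mM CHAPS, 3 mg/mL BSA, 2.5 mM ATP, 2 µM [methyl-3H]dThd (0.25 µCi). Incubated 37 °C, 30 min, with varied inhibitor levels. Aliquots spotted on DE-81 disks, washed, scintillation-counted.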

The target in assay [3] is T4, Thymidine kinase (Varicella-zoster virus (strain Dumas) (HHV-3) (Human herpesvirus 3), UniProt P09250).
T4 sequence (P09250 whole entry): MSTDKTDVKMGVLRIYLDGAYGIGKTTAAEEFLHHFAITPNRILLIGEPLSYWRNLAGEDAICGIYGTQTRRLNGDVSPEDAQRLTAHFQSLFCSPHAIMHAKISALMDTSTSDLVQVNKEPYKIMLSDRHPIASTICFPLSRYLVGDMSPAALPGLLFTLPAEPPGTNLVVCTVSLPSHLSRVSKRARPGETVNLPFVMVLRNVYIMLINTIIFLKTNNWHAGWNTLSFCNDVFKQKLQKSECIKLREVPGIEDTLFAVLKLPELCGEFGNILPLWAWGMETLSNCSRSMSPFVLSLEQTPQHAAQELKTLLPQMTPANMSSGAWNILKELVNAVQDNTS
Kind of assay: Inhibition of VZV TK assessed as [methyl-3H]dThd phosphorylation. Also noted: species or system Human alphaherpesvirus 3.

The target of assay [4] is T5, Thymidine kinase (Human alphaherpesvirus 1, UniProt Q9QNF7).
T5 sequence (Q9QNF7 whole entry): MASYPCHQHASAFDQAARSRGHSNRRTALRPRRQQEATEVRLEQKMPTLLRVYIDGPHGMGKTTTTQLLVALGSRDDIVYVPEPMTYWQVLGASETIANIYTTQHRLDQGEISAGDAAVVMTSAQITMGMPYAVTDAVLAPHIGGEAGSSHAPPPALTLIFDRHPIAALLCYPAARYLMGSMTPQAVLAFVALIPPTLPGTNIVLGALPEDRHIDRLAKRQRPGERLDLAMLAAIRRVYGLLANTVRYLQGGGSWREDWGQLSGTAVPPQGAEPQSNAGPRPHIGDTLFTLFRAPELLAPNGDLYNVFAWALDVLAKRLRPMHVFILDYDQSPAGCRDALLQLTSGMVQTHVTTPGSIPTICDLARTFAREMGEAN
Nature of the assay: Inhibition of HSV1 TK assessed as [methyl-3H]dThd phosphorylation. The gist of the method:
as §1

Regarding `CCCCCCCC(=O)O[C@H]1[C@H](O)[C@@H](CO)O[C@H]1n1cnc2c(=O)[nH]c(N)nc21`, the IC50 (in assay [1]; in assay [2]; at Deoxynucleoside kinase; at Thymidine kinase [3]; on Thymidine kinase [4]) was over 500 µM in each case.
For `CC(C)(C)OC(=O)NCCCC(=O)O[C@H]1[C@H](O)[C@@H](CO)O[C@H]1n1cc(/C=C/Br)c(=O)[nH]c1=O`, the IC50 (in general, the midpoint of a concentration-inhibition curve) is 55 µM in assay [1], 133 µM at Deoxynucleoside kinase, 130 µM at Thymidine kinase [3] and 485 µM at Thymidine kinase [4].
`O=c1[nH]c(=O)n([C@@H]2O[C@H](CO)[C@@H](O)[C@@H]2O)cc1/C=C/Br` [SORIVUDINE]: the IC50 in assay [1] is 43 µM; in assay [2] it was over 500 µM; at Deoxynucleoside kinase it was 28 µM; on Thymidine kinase [3] it was 3.2 µM; at Thymidine kinase [4] it was 3.6 µM.
Take `COCC(=O)O[C@H]1[C@H](O)[C@@H](CO)O[C@H]1n1cc(/C=C/Br)c(=O)[nH]c1=O`: the IC50 on Deoxynucleoside kinase is 215 µM; at Thymidine kinase [4], 84 µM.
With `CCCCCCCCCCCC(=O)O[C@H]1[C@H](O)[C@@H](CO)O[C@H]1n1cc(C)c(=O)[nH]c1=O`, the IC50 (in assay [2]; on Thymidine kinase [4]) was at least 1000 µM each time.
`Cc1cn([C@@H]2O[C@H](CO)[C@@H](O)[C@@H]2O)c(=O)[nH]c1=O`: the IC50 at Thymidine kinase [4] stood at 24 µM.
As for `CCCCCCCCO[C@H]1[C@H](O)[C@@H](CO)O[C@H]1n1cc(C)c(=O)n(CCCCCCCC)c1=O`, the IC50 (in assay [1]; at Deoxynucleoside kinase; at Thymidine kinase [3]; at Thymidine kinase [4]) was over 1000 µM in each case.
For `O=C(Cc1ccccc1)O[C@H]1[C@H](O)[C@@H](CO)O[C@H]1n1cc(/C=C/Br)c(=O)[nH]c1=O`, the IC50 in assay [1] is 74 µM; at Deoxynucleoside kinase, 419 µM; at Thymidine kinase [3], 268 µM; at Thymidine kinase [4], 247 µM.
Regarding `CCCCC(=O)O[C@H]1[C@H](O)[C@@H](CO)O[C@H]1n1cc(C)c(=O)[nH]c1=O`, the IC50 at Thymidine kinase [4] is over 1000 µM.
`CCCCCCCCCC(=O)O[C@H]1[C@H](O)[C@@H](CO)O[C@H]1n1cc(C)c(=O)[nH]c1=O`: the IC50 on Thymidine kinase [4] was at least 1000 µM.
Still for that read-out and setting: with `CCCCCCCCO[C@H]1[C@H](O)[C@@H](CO)O[C@H]1n1cc(C)c(=O)[nH]c1=O` the figure was over 1000 µM.
Turning to `CC(C)(C)OC(=O)NCCCCCCCC(=O)O[C@H]1[C@H](O)[C@@H](CO)O[C@H]1n1cc(/C=C/Br)c(=O)[nH]c1=O`, the concentration for half-maximal inhibition (IC50) worked out at 6.4 µM in assay [1], 74 µM on Deoxynucleoside kinase, 349 µM on Thymidine kinase [3] and 447 µM at Thymidine kinase [4].
The corresponding values for `CCCCCCCCCC(=O)N[C@H]1[C@H](O)[C@@H](CO)O[C@H]1n1cc(C)c(=O)[nH]c1=O` are 480 µM, over 500 µM, over 500 µM and over 500 µM.
For `Nc1ccn([C@@H]2O[C@H](CO)[C@@H](O)[C@@H]2O)c(=O)n1` [CYTARABINE], the IC50 at Thymidine kinase [4] is over 1000 µM.
As for `COc1ccc(CC(=O)O[C@H]2[C@H](O)[C@@H](CO)O[C@H]2n2cc(/C=C/Br)c(=O)[nH]c2=O)cc1`, the IC50 in assay [1] is 44 µM; on Deoxynucleoside kinase it was 182 µM; at Thymidine kinase [3] it was 39 µM; at Thymidine kinase [4] it was 68 µM.
For `CCCCCCCC(=O)O[C@H]1[C@H](O)[C@@H](CO)O[C@H]1n1cc(/C=C/Br)c(=O)[nH]c1=O`, the IC50 at Thymidine kinase [4] is at least 1000 µM.
On to `CC(C)(C)OC(=O)NCCCCCC(=O)O[C@H]1[C@H](O)[C@@H](CO)O[C@H]1n1cc(/C=C/Br)c(=O)[nH]c1=O`, for which the 50% inhibitory concentration (IC50) in assay [1] is 61 µM; on Deoxynucleoside kinase it was 77 µM; on Thymidine kinase [3] it was 277 µM; on Thymidine kinase [4] it was at least 500 µM.
Regarding `CC(C)(C)OC(=O)NCCCCCCCCCCCC(=O)O[C@H]1[C@H](O)[C@@H](CO)O[C@H]1n1cc(/C=C/Br)c(=O)[nH]c1=O`, the IC50 was 3.8 µM in assay [1], at least 500 µM on Deoxynucleoside kinase, over 500 µM on Thymidine kinase [3] and over 500 µM at Thymidine kinase [4].
